Assay results from the RNAGym collection of RNA variant scans (doi:10.1038/s41586-018-0170-7).

B1: tRNA (parent)
chain: GUUCCGUUGGCGUAAUGGUAACGCGUCUCCCUCCUAAGGAGAAGACUGCGGGUUCGAGUCCCGUACGGAACG

Variants of: B1
Assay: yeast fitness, log relative to wild type (ln ratio); higher = fitter; tRNA-Arg(CCU), competitive growth, 37 C, 1 M NaCl
In short: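 A combinatorial tRNA-Arg(CCU) variant library was carried on a HIS3 centromeric plasmid in BY4742 lacking the chromosomal gene, from two independent transformations. Pools grew 4 generations in SC-HIS at 30 °C, then ~6.5 generations (~26.5 h) in SC-HIS 1M NaCl at 37 °C, with three outputs per input. Variants were counted by 125 bp paired-end Illumina sequencing. Fitness is ln of each genotype's generations (OD-scaled log2 output/input frequency, inverse-variance weighted across replicates) over the wild-type's.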

With G1A U2C G6A A43C C46U A70G C71U as the variant, how does the “yeast fitness (ln)” value read?
The value was -0.354.

With G1A C27U C66U A69G A70G C71U as the variant, how does the “yeast fitness (ln)” value read?
The value was -0.361.

With G1A G6A A69G C71U as the variant, how does the “yeast fitness (ln)” value read?
Its value is -0.146.

For G1A G6A A43C C66U, which “yeast fitness (ln)” value is on record?
The value was -0.195.

Which “yeast fitness (ln)” value does the source give for C27U A69G here?
Its value is -0.0417.

For G1A G6A C46U A70U, which “yeast fitness (ln)” value is on record?
Its value is -0.103.

With U2C G6A C27U A43C A69G C71U as the variant, how does the “yeast fitness (ln)” value read?
The value was -0.29.

Which “yeast fitness (ln)” value does the source give for G1A G6U A43C C46U A69G A70G here?
Its value is -0.281.

With U2C G6U A43C C66U A70U as the variant, how does the “yeast fitness (ln)” value read?
Its value is -0.194.

For G1A U2C A69G A70U C71U, which “yeast fitness (ln)” value is on record?
The value was -0.321.

For U2G A43C C66U A70U C71U, which “yeast fitness (ln)” value is on record?
The value was -0.351.

With U2G G6U A43C C66A A69G A70U as the variant, how does the “yeast fitness (ln)” value read?
The value was -0.185.

With G1A G6U C27U C46U C66U A70U as the variant, how does the “yeast fitness (ln)” value read?
The value was -0.29.

Which “yeast fitness (ln)” value does the source give for G6U A43C C46U C66A A70G here?
The value was -0.0224.

Which “yeast fitness (ln)” value does the source give for G1A G6A C27U C46U C66U C71U here?
Its value is -0.0279.

Which “yeast fitness (ln)” value does the source give for U2G G6A A43C C46U A69G A70U here?
Its value is -0.123.

For U2C C27U C46U C71U, which “yeast fitness (ln)” value is on record?
Its value is -0.268.

Which “yeast fitness (ln)” value does the source give for G1A U2C G6U C27U A43C C46U A70G C71U here?
The value was -0.198.

With G1A U2C C66A A70U C71U as the variant, how does the “yeast fitness (ln)” value read?
The value was -0.0883.

With G1A G6U A43C C46U C66A A70U C71U as the variant, how does the “yeast fitness (ln)” value read?
Its value is -0.334.

For A43C C66U, which “yeast fitness (ln)” value is on record?
Its value is -0.178.

With C27U A43C C66A A69G A70U as the variant, how does the “yeast fitness (ln)” value read?
Its value is -0.289.

Which “yeast fitness (ln)” value does the source give for G6A C27U A43C C66U A69G C71U here?
The value was -0.368.

For G6A A43C A69G A70G C71U, which “yeast fitness (ln)” value is on record?
Its value is -0.305.

For G1A U2G C66U A69G A70G C71U, which “yeast fitness (ln)” value is on record?
The value was -0.165.

For U2G G6U C27U C46U C66U A70G C71U, which “yeast fitness (ln)” value is on record?
Its value is -0.261.

Which “yeast fitness (ln)” value does the source give for U2G A43C C66A A69G A70G C71U here?
The value was -0.235.

Which “yeast fitness (ln)” value does the source give for U2G C27U C46U A70G C71U here?
The value was -0.216.

With U2G G6A C27U C66U A69G C71U as the variant, how does the “yeast fitness (ln)” value read?
Its value is -0.409.

Which “yeast fitness (ln)” value does the source give for C27U A43C C46U C66U A69G A70U C71U here?
The value was -0.391.

For G1A U2C A43C C46U C66U A69G A70G, which “yeast fitness (ln)” value is on record?
The value was -0.0919.

Which “yeast fitness (ln)” value does the source give for U2G G6U C27U A43C C46U A69G A70U C71U here?
The value was -0.418.

For G1A U2G C27U C46U A69G C71U, which “yeast fitness (ln)” value is on record?
Its value is -0.206.

For G1A U2G G6A C27U A43C C46U C66U A70G, which “yeast fitness (ln)” value is on record?
The value was -0.216.

With G1A U2G C27U A43C A69G C71U as the variant, how does the “yeast fitness (ln)” value read?
The value was -0.37.

For C66A A69G A70G C71U, which “yeast fitness (ln)” value is on record?
Its value is -0.0757.

Which “yeast fitness (ln)” value does the source give for G1A U2G C27U A43C A70G here?
Its value is -0.176.

With G1A G6U C27U A43C C46U C66A A69G C71U as the variant, how does the “yeast fitness (ln)” value read?
Its value is -0.671.

With G1A U2C C46U C66A A70U as the variant, how does the “yeast fitness (ln)” value read?
Its value is -0.0262.

For U2G A43C C66U C71U, which “yeast fitness (ln)” value is on record?
Its value is -0.343.

Which “yeast fitness (ln)” value does the source give for G6U C46U C66A C71U here?
Its value is -0.00198.

For G1A U2G A43C C66U A69G C71U, which “yeast fitness (ln)” value is on record?
The value was -0.497.

With U2G G6A C27U C66A C71U as the variant, how does the “yeast fitness (ln)” value read?
The value was -0.216.

With A43C C66A A69G C71U as the variant, how does the “yeast fitness (ln)” value read?
The value was -0.226.

Which “yeast fitness (ln)” value does the source give for U2C G6A C46U C66U A69G A70G here?
Its value is -0.0132.

With G6A A43C A69G A70U C71U as the variant, how does the “yeast fitness (ln)” value read?
Its value is -0.429.

Which “yeast fitness (ln)” value does the source give for G1A A43C A70U here?
The value was -0.13.

Which “yeast fitness (ln)” value does the source give for U2C C27U here?
Its value is -0.0171.

Which “yeast fitness (ln)” value does the source give for G6U A43C A69G A70U here?
Its value is -0.371.

Which “yeast fitness (ln)” value does the source give for A43C A69G A70G here?
Its value is -0.0594.

Which “yeast fitness (ln)” value does the source give for G1A U2G G6A C27U C46U A69G C71U here?
Its value is -0.269.

Which “yeast fitness (ln)” value does the source give for G1A G6A C27U C46U C66U A69G A70G C71U here?
Its value is -0.698.

With G1A U2C G6A A43C C46U A70G as the variant, how does the “yeast fitness (ln)” value read?
Its value is -0.0508.

Which “yeast fitness (ln)” value does the source give for G1A C27U C66U A69G A70U here?
Its value is -0.295.

With G1A U2C G6U A43C C66A A70G C71U as the variant, how does the “yeast fitness (ln)” value read?
Its value is -0.0204.

Which “yeast fitness (ln)” value does the source give for G1A G6U C46U C66U A70G C71U here?
Its value is -0.277.

Which “yeast fitness (ln)” value does the source give for U2C C27U C66U A70G C71U here?
Its value is -0.172.

For G1A G6U C27U A43C A69G A70G C71U, which “yeast fitness (ln)” value is on record?
Its value is -0.34.

With G1A U2C G6A A43C C46U C66U A70U C71U as the variant, how does the “yeast fitness (ln)” value read?
Its value is -0.402.

With G1A G6U A43C C46U C66U A69G C71U as the variant, how does the “yeast fitness (ln)” value read?
The value was -0.43.

With U2C C46U A70G C71U as the variant, how does the “yeast fitness (ln)” value read?
The value was -0.00238.

Which “yeast fitness (ln)” value does the source give for C27U C46U C66A C71U here?
The value was -0.0951.

With U2C C27U A43C C66U A70U as the variant, how does the “yeast fitness (ln)” value read?
Its value is -0.135.

Which “yeast fitness (ln)” value does the source give for C46U C66A A69G C71U here?
Its value is -0.0675.

With U2G G6U C27U A43C A69G A70G as the variant, how does the “yeast fitness (ln)” value read?
The value was -0.322.

Which “yeast fitness (ln)” value does the source give for G1A U2C G6U A70U here?
The value was -0.00843.

For G6A C27U C66U A70G C71U, which “yeast fitness (ln)” value is on record?
The value was -0.249.

Which “yeast fitness (ln)” value does the source give for G6U C27U A43C C66U A70G C71U here?
Its value is -0.352.

With G1A U2G C27U C46U C66A as the variant, how does the “yeast fitness (ln)” value read?
The value was -0.0584.

For G1A G6U C27U A43C C66U A69G C71U, which “yeast fitness (ln)” value is on record?
The value was -0.258.

For U2C G6U A43C C66A C71U, which “yeast fitness (ln)” value is on record?
The value was -0.0984.

Which “yeast fitness (ln)” value does the source give for G6A A43C C66U A69G A70U C71U here?
The value was -0.295.

With U2C G6A C27U A43C C46U C66U A69G C71U as the variant, how does the “yeast fitness (ln)” value read?
Its value is -0.281.

With U2G G6U C27U A43C C46U C66U A69G A70U C71U as the variant, how does the “yeast fitness (ln)” value read?
Its value is -0.507.

With U2G G6U C27U A43C C66U A70U C71U as the variant, how does the “yeast fitness (ln)” value read?
Its value is -0.441.

For G1A U2G C27U C46U C66A A69G A70G C71U, which “yeast fitness (ln)” value is on record?
The value was -0.247.

Which “yeast fitness (ln)” value does the source give for G6U C27U A43C C46U C66A A69G A70G C71U here?
The value was -0.312.

With G1A G6U C46U C66A A69G A70U as the variant, how does the “yeast fitness (ln)” value read?
The value was -0.106.

For U2C G6U C46U, which “yeast fitness (ln)” value is on record?
The value was -0.0289.

For G1A C27U A70U C71U, which “yeast fitness (ln)” value is on record?
The value was -0.34.

For G1A U2C G6A C27U A43C C46U A70G, which “yeast fitness (ln)” value is on record?
The value was 0.0488.

Which “yeast fitness (ln)” value does the source give for G1A U2G G6U C27U C46U C71U here?
Its value is -0.259.

With U2C G6U C27U C66U A69G A70G as the variant, how does the “yeast fitness (ln)” value read?
Its value is -0.277.
